We go through 10 molecules from ChEMBL document CHEMBL1131320, “Role of the C(6)-hydroxy group in bicyclomycin: synthesis, structure, and chemical, biochemical, and biological properties” (1998).

Values after ≈ are worked out from the molar mass of the structure shown. Some results are limits rather than exact numbers.

In test [1] the test system is Escherichia coli. As to the kind of experiment: The compound was tested for the % inhibition of transcription termination (TT) activity in Escherichia coli-rho at 100 uM. It is filed as functional. A digest of the protocol:
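Rho-dependent transcription termination (Platt method), at pH 7.9 with [α-³²P]UTP label and purified E. coli rho. Percent termination is read at 100 µM.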

Test [2] concerns Escherichia coli. Nature of the test: The compound was tested for the concentration to inhibit 50% of transcription termination activity in Escherichia coli-rho and is expressed in I50. It is filed as functional. A digest of the protocol:
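Rho-dependent transcription termination following Platt and co-workers, at pH 7.9 with [α-³²P]UTP and rho purified from E. coli AR120/p39-AS. I50 is the average 50% inhibition concentration from duplicate tests.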

For test [3], the system named is Escherichia coli. As to the kind of experiment: The compound was tested for minimum inhibitory concentration (MIC) against Escherichia coli W3350 cells. The format is functional. The essentials: (§1)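 Filter-disk assay; MIC taken as the average minimum inhibitory concentration from duplicate tests.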
The target in test [4] is Transcription termination factor rho (Escherichia coli) (UniProt P0AG30). Nature of the test: The compound was tested for the % inhibition of rho poly(C)-stimulated ATPase activity at 400 uM.
For test [5] the target is unchanged. Nature of the test: The compound was tested for the concentration to inhibit 50% of ATPase activity.
The test system of test [6] is Escherichia coli. As to the kind of experiment: The compound was tested for minimum inhibitory concentration (MIC) against Escherichia coli W3350 cells. The format is functional. The essentials: as §1
Test [7] relates to Escherichia coli. Nature of the test: The compound was tested for the % inhibition of rho poly(C)-stimulated ATPase activity at 400 uM. The format is functional. The essentials: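 Poly(C)-dependent ATPase of purified E. coli rho (AR120/p39-AS overexpression, Lowry-quantified), run at pH 7.9 with [γ-³²P]ATP. Percent inhibition is read at 400 µM alongside a concurrently run parent-antibiotic reference.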

Transcription termination factor rho (Escherichia coli), sequence (P0AG30 whole entry, looked up): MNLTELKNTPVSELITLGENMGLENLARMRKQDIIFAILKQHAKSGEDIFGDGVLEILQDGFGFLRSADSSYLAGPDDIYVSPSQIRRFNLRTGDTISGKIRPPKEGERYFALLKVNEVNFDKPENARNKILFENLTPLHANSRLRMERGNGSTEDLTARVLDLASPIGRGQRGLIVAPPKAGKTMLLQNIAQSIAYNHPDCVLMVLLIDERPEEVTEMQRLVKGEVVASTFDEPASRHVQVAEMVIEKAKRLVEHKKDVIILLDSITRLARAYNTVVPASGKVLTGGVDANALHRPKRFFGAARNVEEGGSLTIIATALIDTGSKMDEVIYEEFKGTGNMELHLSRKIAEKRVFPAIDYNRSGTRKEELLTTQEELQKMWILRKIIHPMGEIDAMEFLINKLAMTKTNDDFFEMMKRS

What is called inhibition is the drop in the measured response relative to a control, in per cent. Broadly, the MIC is the smallest concentration in the dilution series that meets the test's criterion for growth inhibition. In the test on Escherichia coli [1], `C=C1CCOC2([C@@H](O)[C@@](C)(O)CO)NC(=O)[C@@]1(NO)NC2=O` registered an inhibition at 100 µM of 22%. For the same molecule, the I50 is over 100 µM in the test on Escherichia coli [2] and over 400 in test [5]. Moreover, in the test with Escherichia coli [3] (read-out: MIC), the MIC is over 32 µg/mL. The inhibition in test [4] was determined as 45%.
In the same order, the values of `C=C1CCOC2([C@@H](O)[C@@](C)(O)CO)NC(=O)[C@@]1(NC(C)=O)NC2=O` are 1%, over 100 µM, over 400, over 32 µg/mL and 15%.
Molecule `C=C1CCOC2([C@@H](O)[C@@](C)(O)CO)NC(=O)[C@@]1(N(C)C)NC2=O` showed an inhibition at 100 µM in the test on Escherichia coli [1] of 1%. The same molecule returned an MIC against Escherichia coli [6] of over 32 µg/mL. Moreover, the values for the I50 (in the test on Escherichia coli [2]; in test [5]) were over 100 µM and over 400, respectively. For the same molecule, the inhibition in test [4] was determined as 1%.
`C=C1CCOC2([C@@H](O)[C@@](C)(O)CO)NC(=O)[C@@]1(N(C)OC)NC2=O` displayed an inhibition at 100 µM in the test on Escherichia coli [1] of 0%. The I50 in the test with Escherichia coli [2] is over 100 µM; in test [5], over 400. The minimum inhibitory concentration (MIC) in the test with Escherichia coli [3] (read-out: MIC) was over 32 µg/mL. In test [4], the inhibition amounted to 7%.
For `C=C1CCOC2([C@@H](O)[C@@](C)(O)CO)NC(=O)[C@@]1(NC)NC2=O`, in the test on Escherichia coli [1], the inhibition at 100 µM stood at 2%. Also, the I50 in the test with Escherichia coli [2] was over 100 µM; in test [5], over 400. In addition, the MIC in the test with Escherichia coli [3] (read-out: MIC) was over 32 µg/mL. The same molecule gave an inhibition in test [4] of 3%.
Taken in the same sequence, the figures for `C=C1CCOC2([C@@H](O)[C@@](C)(O)CO)NC(=O)[C@@]1(NOC)NC2=O` were 0%, over 100 µM, over 400, over 32 µg/mL and 13%.
Turning to `C=C1CCOC2([C@@H](O)[C@@](C)(O)CO)NC(=O)[C@@]1(N)NC2=O`, the inhibition at 400 µM with Escherichia coli [7] turned out to be 17%. The molecule also registered an inhibition at 100 µM in the test on Escherichia coli [1] of 5%. Moreover, in the test with Escherichia coli [6], the minimal inhibitory concentration (MIC) was over 32 µg/mL. Moreover, the I50 with Escherichia coli [2] is over 100 µM; in test [5], over 400.
The molecule `C=C1CCOC2([C@@H](O)[C@@](C)(O)CO)NC(=O)[C@@]1(N(C)O)NC2=O` yielded an inhibition at 100 µM in the test on Escherichia coli [1] of 0%. The I50 was over 100 µM in the test with Escherichia coli [2] and over 400 in test [5]. Further, the MIC in the test on Escherichia coli [3] (read-out: MIC) is over 32 µg/mL. This molecule also showed an inhibition in test [4] of 16%.
In the same order, the values of `C=C1CCOC2([C@@H](O)[C@@](C)(O)CO)NC(=O)[C@@]1(S)NC2=O` are 8%, over 100 µM, over 400, over 32 µg/mL and 28%.
In the test on Escherichia coli [1], `C=C1CCOC2([C@@H](O)[C@@](C)(O)CO)NC(=O)[C@@]1(O)NC2=O` came in with an inhibition at 100 µM of 100%. The molecule also gave an I50 in the test with Escherichia coli [2] of 5 µM. 250 µg/mL (≈ 827 µM) was the least that counted as inhibitory in the test with Escherichia coli [3] (MIC).
